The nature of series [1]: Cytotoxicity against MDCK cells after 3 days by fluorescein diacetate-based fluorimetric analysis. The class given is cell-based, Canis lupus familiaris. Conditions: dog. In a few lines: (§1)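 Confluent MDCK monolayers were mock-infected or infected with about 50-100 PFU of influenza virus per well. At read-out the medium was removed and cells were stained with fluorescein diacetate in PBS for 20 min at 35 °C. Fluorescence was read at ex 485/em 538 nm. CC50 and EC50 were derived from the fluorescence, and the selectivity index was taken as CC50/EC50.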

Series [2] relates to Influenza B virus. Briefly: Antiviral activity against Influenza B virus (B/Panama/45/1990) infected in MDCK cells assessed as inhibition of virus-induced cytopathogenicity at 1 hr post-infection measured after 3 days by fluorescein-diacetate based fluorimetric analysis. Conditions: B/Panama/45/1990, MDCK. The class given is functional, cell-based. A digest of the protocol:
as §1
On the technique in general: Damage to the host cells serves as the signal in cytopathic effect assays.

Series [3] deals with Influenza A virus. As to the kind of experiment: Antiviral activity against Influenza A virus (A/Taiwan/1/1986(H1N1)) infected in MDCK cells assessed as inhibition of virus-induced cytopathogenicity at 1 hr post-infection measured after 3 days by fluorescein-diacetate based fluorimetric analysis. It is filed as functional, organism-based. A digest of the protocol:
as §1

Series [4] is described as follows: Selectivity ratio of CC50 for MDCK cells to EC50 for Influenza B virus (B/Panama/45/1990). The class given is ADME, cell-based. Conditions: dog, read-out: Ratio CC50/EC50. A digest of the protocol:
as §1

Series [5] concerns Influenza B virus. Briefly: Antiviral activity against Influenza B virus (B/Brisbane/60/2008) infected in MDCK cells assessed as inhibition of virus-induced cytopathogenicity at 1 hr post-infection measured after 3 days by fluorescein-diacetate based fluorimetric analysis. The class given is functional, cell-based. The note with it: B/Brisbane/60/2008, MDCK. In a few lines: as §1

The test system of series [6] is Influenza B virus. Briefly: Antiviral activity against Influenza B virus (B/Taiwan/2/62) infected in MDCK cells assessed as inhibition of virus-induced cytopathogenicity at 1 hr post-infection measured after 3 days by fluorescein-diacetate based fluorimetric analysis. The class given is functional, organism-based. A digest of the protocol:
as §1

For series [7], the system named is Influenza B virus. As to the kind of experiment: Antiviral activity against Influenza B virus (B/Lee/40) infected in MDCK cells assessed as inhibition of virus-induced cytopathogenicity at 1 hr post-infection measured after 3 days by fluorescein-diacetate based fluorimetric analysis. It is filed as functional, organism-based. Conditions: B/Lee/1940, MDCK. In a few lines:
as §1

CC50, EC50 and selectivity ratio data for 29 molecules are collected here from ChEMBL document CHEMBL2331187, “Efficient synthesis of 3H,3'H-spiro[benzofuran-2,1'-isobenzofuran]-3,3'-dione as novel skeletons specifically for influenza virus type B inhibition” (Eur J Med Chem, 2013).

In general, CC50 refers to the concentration at which the toxic effect on the cells reaches its halfway point. High values mean lower toxicity to the cells, low ones greater toxicity to the cells. A word on the EC50: it is the concentration giving half of the maximal effect. Turning to `O=C1OC2(Oc3ccccc3C2=O)c2ccccc21` (stereo not drawn), in series [1], the 50% cytotoxic concentration (CC50) at 72 h is > 500 µM. The EC50 was 88.1 µM in series [2] and > 500 µM in series [3]. For the same molecule, the selectivity ratio in series [4] came out at 20.
In turn, `CC(C)c1ccc2c(c1)OC1(OC(=O)c3ccccc31)C2=O` (stereo not drawn) gave a CC50 at 72 h in series [1] of 314 µM. The EC50 in series [2] came out at 44.9 µM; in series [3] it was 148 µM.
The like results for `O=C1OC2(Oc3c(ccc4ccccc34)C2=O)c2ccccc21` (stereo not drawn) were, in that order, 40.4 µM, < 6.2 µM and < 6.2 µM.
In the case of `O=C1OC2(Oc3cc4ccccc4cc3C2=O)c2ccccc21` (stereo not drawn), the half-maximal effective concentration (EC50) stood at 132 µM in series [5]; 96.1 µM in series [2]; 39.4 µM in series [6]; 206 µM in series [3]; 159 µM in series [7]. The CC50 at 72 h in series [1] was > 500 µM.
For `O=C1OC2(Oc3cc(-c4ccccc4)ccc3C2=O)c2ccccc21` (stereo not drawn), the CC50 at 72 h in series [1] was 36.3 µM. The values for the EC50 in series [2] and in series [3] were < 6.2 µM and 7.6 µM, respectively. Besides, in series [4], the selectivity ratio is < 5.
For the molecule `O=C1OC2(Oc3cc(Cl)ccc3C2=O)c2ccccc21` (stereo not drawn), in series [1], the CC50 at 72 h is > 500 µM. In addition, the EC50 in series [2] and in series [3] was > 500 µM each time.
`CCOC(=O)c1ccc2c(c1)C(=O)C1(OC(=O)c3ccccc31)O2` (stereo not drawn): the CC50 at 72 h in series [1] was > 500 µM. For the same molecule, the EC50 in series [2] and in series [3] was > 500 µM in each case.
`O=C1OC2(Oc3c(Cl)ccc(Cl)c3C2=O)c2ccccc21` (stereo not drawn) displayed a CC50 at 72 h in series [1] of 86 µM. In addition, the EC50 in series [2] worked out at 18.4 µM; in series [3], 25.5 µM.
The like results for `Cc1cc2c(cc1C)C1(OC2=O)Oc2cc(C(C)C)ccc2C1=O` (stereo not drawn) were, in that order, > 500 µM, > 500 µM and 321 µM.
For `Nc1ccc2c(c1)OC1(OC(=O)c3ccccc31)C2=O` (stereo not drawn), in that order: 305 µM, 27.4 µM and 49 µM.
Consider `COc1ccc2c(c1)OC1(OC(=O)c3ccccc31)C2=O` (stereo not drawn), for which the CC50 at 72 h in series [1] is > 500 µM. In addition, the EC50 in series [2] and in series [3] was > 500 µM each time.
Consider `Cc1cccc2c1OC1(OC(=O)c3ccccc31)C2=O` (stereo not drawn), for which the EC50 in series [5] amounted to 104 µM; in series [2] it was 24.7 µM; in series [6], 53 µM; in series [3] it was 83.2 µM; in series [7], 199 µM. Also, the CC50 at 72 h in series [1] is > 500 µM.
As to `Cc1ccc2c(c1)OC1(OC(=O)c3ccccc31)C2=O` (stereo not drawn), the EC50 in series [5] was 46.9 µM; in series [2], 25.7 µM; in series [6], 31.2 µM; in series [3] it was 27.8 µM; in series [7], 59.9 µM. This molecule also had a CC50 at 72 h in series [1] of 376 µM.
As for `Cc1ccc2c(c1)C(=O)C1(OC(=O)c3ccccc31)O2` (stereo not drawn), the EC50 is 28 µM in series [5]; 7.6 µM in series [2]; 24.8 µM in series [6]; 32.9 µM in series [3]; 32.8 µM in series [7]. In series [1], the CC50 at 72 h was 293 µM.
For the molecule `O=C1OC2(Oc3c(cccc3-c3ccccc3)C2=O)c2ccccc21` (stereo not drawn), the EC50 in series [5] turned out to be 11.2 µM; in series [2], 4.3 µM; in series [6], 8.3 µM; in series [3], 12.9 µM; in series [7], 12.2 µM. The midpoint of cytotoxicity in series [1], the CC50 at 72 h, lay at 29.2 µM. Besides, the selectivity ratio in series [4] is < 5.
For `O=C1OC2(Oc3ccc(-c4ccccc4)cc3C2=O)c2ccccc21` (stereo not drawn), the half-maximal effective concentration (EC50) was 12.1 µM in series [5]; 6.6 µM in series [2]; 10.8 µM in series [6]; > 30.3 µM in series [3]; 14.1 µM in series [7]. This molecule displayed a cytotoxic concentration (CC50) at 72 h in series [1] of 30.3 µM. Further, in series [4], the selectivity ratio is < 5.
Regarding `O=C1OC2(Oc3c(Cl)cccc3C2=O)c2ccccc21` (stereo not drawn), the EC50 in series [5] turned out to be 96.3 µM; in series [2], 21.7 µM; in series [6], 61.4 µM; in series [3], 174 µM; in series [7] it was 227 µM. Moreover, the CC50 at 72 h in series [1] is > 500 µM.
Consider `O=C1OC2(Oc3ccc(Cl)cc3C2=O)c2ccccc21` (stereo not drawn), for which the EC50 amounted to 28.6 µM in series [5]; 7.8 µM in series [2]; 21.7 µM in series [6]; 25.2 µM in series [3]; 38.8 µM in series [7]. The CC50 at 72 h in series [1] amounted to 153 µM.
`CCc1ccc2c(c1)OC1(OC(=O)c3ccccc31)C2=O` (stereo not drawn): the EC50 amounted to 32.2 µM in series [5]; 11.2 µM in series [2]; 12.1 µM in series [6]; 34.6 µM in series [3]; 34.4 µM in series [7]. This molecule also returned a CC50 at 72 h in series [1] of 103 µM.
Take `CCc1ccc2c(c1)C(=O)C1(OC(=O)c3ccccc31)O2` (stereo not drawn): the EC50 in series [5] came out at 25.4 µM; in series [2] it was 7.5 µM; in series [6], 9.3 µM; in series [3], 28.1 µM; in series [7], 31.2 µM. Besides, in series [1], the CC50 at 72 h was 112 µM.
As for `CCCc1ccc2c(c1)C(=O)C1(OC(=O)c3ccccc31)O2` (stereo not drawn), the half-maximal effective concentration (EC50) in series [5] was 27.6 µM; in series [2] it was 9.8 µM; in series [6] it was 25 µM; in series [3], 30.8 µM; in series [7], 33.7 µM. The midpoint of cytotoxicity in series [1], the CC50 at 72 h, lay at 100 µM.
As for `Cc1ccc2c(c1C)OC1(OC(=O)c3ccccc31)C2=O` (stereo not drawn), the EC50 amounted to 23.5 µM in series [5]; 9.9 µM in series [2]; 28.9 µM in series [6]; 7.1 µM in series [3]; 32 µM in series [7]. The CC50 at 72 h in series [1] was 370 µM.
Consider `Cc1cc(C)c2c(c1)OC1(OC(=O)c3ccccc31)C2=O` (stereo not drawn), for which the EC50 was > 500 µM in series [5]; > 500 µM in series [2]; > 500 µM in series [6]; 11.4 µM in series [3]; > 500 µM in series [7]. Besides, the CC50 at 72 h in series [1] is > 500 µM.
With `Cc1ccc(C)c2c1OC1(OC(=O)c3ccccc31)C2=O` (stereo not drawn), the EC50 was 42.7 µM in series [5]; > 187 µM in series [2]; 66.6 µM in series [6]; > 187 µM in series [3]; > 187 µM in series [7]. The same molecule displayed a CC50 at 72 h in series [1] of 187 µM.
`O=C1OC2(Oc3cc4c(cc3C2=O)CCC4)c2ccccc21` (stereo not drawn): the EC50 in series [5] was determined as 4.8 µM; in series [2], 2.1 µM; in series [6] it was 5.7 µM; in series [3] it was 9.8 µM; in series [7], 10.6 µM. The midpoint of cytotoxicity in series [1], the CC50 at 72 h, lay at 80.4 µM.
Consider `Cc1cc2c(c(C)c1C)C(=O)C1(OC(=O)c3ccccc31)O2` (stereo not drawn), for which the EC50 in series [5] was 103 µM; in series [2], 11 µM; in series [6], 23.2 µM; in series [3], > 500 µM; in series [7], 254 µM. Also, the CC50 at 72 h in series [1] was > 500 µM.
For `COc1cccc2c1OC1(OC(=O)c3ccccc31)C2=O` (stereo not drawn), the EC50 in series [5] stood at 81.1 µM; in series [2], 23.6 µM; in series [6] it was 42.3 µM; in series [3], 126 µM; in series [7], 58.2 µM. The CC50 at 72 h in series [1] was found to be 253 µM.
On to `NC12CC3CC(CC(C3)C1)C2` [AMANTADINE], for which the half-maximal effective concentration (EC50) in series [5] was > 100 µM; in series [2], > 100 µM; in series [6] it was > 100 µM; in series [3], 0.6 µM; in series [7] it was > 100 µM. In addition, the CC50 at 72 h in series [1] is > 100 µM.
With `NC(=O)c1nc(F)cnc1O` [FAVIPIRAVIR], the EC50 in series [5] amounted to 1.32 µM; in series [2], 1.94 µM; in series [6], 2.84 µM; in series [3], 6.95 µM; in series [7], 1.93 µM. Further, the CC50 at 72 h in series [1] was > 100 µM.
